The target in data set [1] is T1, Cannabinoid receptor 1 (Homo sapiens, UniProt P21554). The data set can be described thus: Antagonist activity against human CB1 receptor. The format is functional.
The nature of data set [2]: Intrinsic clearance in human liver microsomes in presence of UGT. The format is ADME, Microsome. A digest of the protocol:
(§1)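 UGT pathway: human gut or liver microsomes at 0.5 mg protein/mL with 2 mM UDPGA, alamethicin and 1 mM MgCl2, pH 7.1. Compound depletion measured by LC–MS/MS in duplicate time-course incubations; intrinsic clearance expressed per mg protein.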
A general note: Microsomes from liver hold many membrane-bound enzymes, among them those of drug oxidation.

Data set [3] in a line: Intrinsic clearance in human gut microsomes in presence of UGT. The format is ADME, Microsome. A digest of the protocol:
as §1

Data set [4] in a line: Intrinsic clearance in human gut microsomes in presence of NADPH. In kind it is ADME, Microsome. The procedure, abridged: (§2)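 Pooled human microsomes (gut or liver) at 0.5 mg protein/mL with 1 mM NADPH, pH 7.4 (P450 pathway). Compound loss followed by LC–MS/MS in duplicate time-course incubations; intrinsic clearance given per mg protein.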
In data set [5] the target is T1, Cannabinoid receptor 1. As to the kind of experiment: biochemical. The format is cell-based, CHO.
Data set [6] is described as follows: Intrinsic clearance in human liver microsomes in presence of NADPH. In kind it is ADME, Microsome. A digest of the protocol:
as §2

Data set [7] addresses Cannabinoid receptor 2 (Homo sapiens, UniProt P34972). As to the kind of experiment: Displacement of [3H]CP55940 from human recombinant CB2 receptor expressed in Sf9 cells. A digest of the protocol: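 Competition binding against [3H]CP55,940 on membranes from Sf9 cells expressing recombinant human CB2 receptor; run at least in duplicate.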
For orientation: In a radioligand displacement assay an active substance lowers the binding of a labelled ligand.

Data set [8] relates to Mus musculus. The data set can be described thus: Inhibition of WIN55212-2-induced hypothermia in po dosed mouse assessed as change in rectal temperature administered 15 mins before WIN55212-2 challenge measured after 75 mins. In kind it is functional. The conditions noted are these: read-out: ID50 (the source's name). A digest of the protocol:
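Antagonist or vehicle (5% mulgofen in saline, 10 mL/kg) given orally 75 min before rectal temperature reading. WIN 55,212-2 mesylate (10 mL/kg) given sc 60 min before the reading, at its time of maximal hypothermia. Metal probe with vaseline inserted about 1.5 cm; highest temperature stable for 10 s recorded. ID50 reported with confidence interval.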

Data set [9] is described as follows: Intrinsic clearance in dog liver microsomes in presence of NADPH. The format is ADME, Canis lupus familiaris, Microsome. A digest of the protocol: (§3)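 P450 pathway: compound depletion in duplicate time-course incubations of microsomes at 0.5 mg protein/mL with 1 mM NADPH, pH 7.4. Liver microsomes prepared in-house; small intestinal microsomes purchased. Loss measured by LC–MS/MS; CL_int expressed per mg microsomal protein.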

A short description of data set [10]: Bioavailability in dog. The format is ADME, organism-based, Canis lupus familiaris. To be noted: in vivo.
Data set [11] in a line: Intrinsic clearance in dog liver microsomes in presence of UGT. The format is ADME, Canis lupus familiaris, Microsome. The procedure, abridged: (§4)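 UGT pathway: compound loss in duplicate time-course incubations of liver (prepared in-house) or small intestinal microsomes at 0.5 mg protein/mL, with 2 mM UDPGA, alamethicin and 1 mM MgCl₂ at pH 7.1. Detection by LC–MS/MS; CL_int expressed per mg microsomal protein.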

The nature of data set [12]: Intrinsic clearance in rat gut microsomes in presence of UGT. In kind it is ADME, Microsome. A digest of the protocol: as §4
Data set [13] is described as follows: Intrinsic clearance in dog gut microsomes in presence of NADPH. In kind it is ADME, Canis lupus familiaris, Microsome. A digest of the protocol:
as §3

Data set [14] is filed under the species Canis familiaris. As to the kind of experiment: Clearance in dog. In kind it is ADME, organism-based, Canis lupus familiaris. To be noted: in vivo.
A short description of data set [15]: Intrinsic clearance in mouse gut microsomes in presence of UGT. In kind it is ADME, Microsome. The procedure, abridged: as §4
A short description of data set [16]: Bioavailability in rat. The format is ADME, organism-based. To be noted: in vivo.
Data set [17] in a line: Intrinsic clearance in rat gut microsomes in presence of NADPH. The format is ADME, Microsome. A digest of the protocol: as §3
Data set [18] in a line: Intrinsic clearance in rat liver microsomes in presence of NADPH. The format is ADME, Microsome. The procedure, abridged: as §3
Data set [19] is described as follows: Intrinsic clearance in mouse gut microsomes in presence of NADPH. In kind it is ADME, Microsome. A digest of the protocol:
as §3

The nature of data set [20]: Intrinsic clearance in rat liver microsomes in presence of UGT. The format is ADME, Microsome. A digest of the protocol:
as §4

For data set [21], the species on record is Rattus norvegicus. As to the kind of experiment: Clearance in rat. The format is ADME, organism-based. The conditions noted are these: in vivo.
The nature of data set [22]: Bioavailability in mouse. The format is ADME, organism-based. To be noted: in vivo.
Data set [23] can be described thus: Intrinsic clearance in mouse liver microsomes in presence of UGT. The format is ADME, Microsome. A digest of the protocol:
as §4

Data set [24] can be described thus: Intrinsic clearance in dog gut microsomes in presence of UGT. In kind it is ADME, Canis lupus familiaris, Microsome. The procedure, abridged:
as §4

Data set [25] in a line: Intrinsic clearance in mouse liver microsomes in presence of NADPH. In kind it is ADME, Microsome. The procedure, abridged: as §3
For data set [26], the species on record is Mus musculus. As to the kind of experiment: Clearance in mouse. The format is ADME, organism-based. To be noted: in vivo.
Data set [27] is filed under the species Homo sapiens. As to the kind of experiment: Clearance in human. The format is ADME, organism-based. To be noted: in vivo.
Data set [28] in a line: clinical. The conditions noted are these: human, in vivo.

The values below come from ChEMBL document CHEMBL1759935, “Pharmacokinetic optimisation of novel indole-2-carboxamide cannabinoid CB1 antagonists” (Bioorg Med Chem Lett, 2011).

Sequence of Cannabinoid receptor 2 (P34972 whole entry): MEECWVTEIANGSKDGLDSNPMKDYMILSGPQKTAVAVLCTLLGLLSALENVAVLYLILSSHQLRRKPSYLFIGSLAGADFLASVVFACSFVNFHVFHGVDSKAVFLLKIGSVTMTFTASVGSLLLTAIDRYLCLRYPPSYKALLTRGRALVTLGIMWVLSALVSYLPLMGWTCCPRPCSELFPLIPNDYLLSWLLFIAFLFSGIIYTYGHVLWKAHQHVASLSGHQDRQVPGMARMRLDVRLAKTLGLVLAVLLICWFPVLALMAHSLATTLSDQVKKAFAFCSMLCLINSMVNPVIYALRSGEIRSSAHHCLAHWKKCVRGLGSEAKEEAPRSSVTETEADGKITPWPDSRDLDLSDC
T1 sequence (P21554 whole entry): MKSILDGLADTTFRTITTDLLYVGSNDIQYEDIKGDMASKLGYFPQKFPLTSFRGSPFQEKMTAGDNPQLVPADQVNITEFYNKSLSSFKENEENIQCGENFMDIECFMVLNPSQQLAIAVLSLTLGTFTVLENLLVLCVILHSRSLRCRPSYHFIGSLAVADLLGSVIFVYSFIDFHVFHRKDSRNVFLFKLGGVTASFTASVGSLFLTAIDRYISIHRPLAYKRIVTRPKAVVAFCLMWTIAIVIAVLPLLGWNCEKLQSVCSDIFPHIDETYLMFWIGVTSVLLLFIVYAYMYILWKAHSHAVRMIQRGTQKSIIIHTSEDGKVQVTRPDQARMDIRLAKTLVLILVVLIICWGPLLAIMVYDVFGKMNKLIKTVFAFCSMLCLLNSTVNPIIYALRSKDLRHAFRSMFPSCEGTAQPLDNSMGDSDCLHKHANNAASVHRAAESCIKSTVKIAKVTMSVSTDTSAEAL

In general, IC50 refers to the concentration at which inhibition is half-maximal. What is called microsomal CLint is a measure of how fast metabolising enzymes remove a compound, apart from limits set by blood flow. As usually defined, the Ki is a measure of affinity in units of concentration, obtained from inhibition or displacement. `CC(C)(CO)CNC(=O)c1cc2cc(C#N)ccc2n1Cc1cccc(OC(F)(F)F)c1` showed a concentration for half-maximal inhibition (IC50) in [1] of 1.82 nM. Further, the microsomal CLint is 20 µL/min/mg in [2], 136 µL/min/mg in data set [3], less than 6 µL/min/mg in [4] and 62 µL/min/mg in data set [6]. In addition, the Ki in data set [5] is 0.794 nM; in data set [7], greater than 10000 nM. The ED50 in data set [8] was found to be 3.42 µmol/kg.
One may read the bioavailability as dose-corrected exposure relative to a reference, in per cent. Read a low bioavailability as poor availability. As usually defined, the clearance is the rate of elimination divided by the concentration. Take `COc1ccc(OC(F)(F)F)cc1Cn1c(C(=O)NCC(C)(C)CO)cc2cc(C#N)ccc21`: the microsomal CLint in data set [9] is less than 6 µL/min/mg; in data set [11], 7 µL/min/mg; in [12] it was less than 6 µL/min/mg; in [13], less than 6 µL/min/mg; in data set [15], less than 6 µL/min/mg; in [2], 31 µL/min/mg. Further, the microsomal CLint was less than 6 µL/min/mg in [17]; 69 µL/min/mg in [18]; less than 6 µL/min/mg in [19]; 191 µL/min/mg in [20]; 68 µL/min/mg in data set [3]; less than 6 µL/min/mg in data set [4]. For the same compound, the intrinsic metabolic clearance (microsomal CLint) in data set [23] is less than 6 µL/min/mg; in [6], 69 µL/min/mg; in [24], less than 6 µL/min/mg; in data set [25], 45 µL/min/mg. The bioavailability was determined as 67% in data set [10], 8% in [16] and 30% in data set [22]. The figures for the clearance in data set [14], in data set [21] and in data set [26] were 7 mL/min/kg, 104 mL/min/kg and 17 mL/min/kg, respectively. This compound gave a 50% inhibitory concentration (IC50) in data set [1] of 1.17 nM. In addition, the values for the Ki in data set [5] and in [7] were 0.398 nM and greater than 10000 nM, respectively. In addition, the ED50 in data set [8] stood at 0.88 µmol/kg.
Take `COc1ccc(OC(F)(F)F)cc1Cn1c(C(=O)NCC(C)(C)O)cc2cc(C#N)ccc21`: the IC50 in data set [1] is 22.4 nM. Besides, the microsomal CLint is less than 6 µL/min/mg in data set [2], 8 µL/min/mg in data set [3], less than 6 µL/min/mg in [4] and less than 6 µL/min/mg in [6]. The same compound gave a Ki in data set [5] of 5.5 nM. The ED50 in [8] was greater than 10 µmol/kg.
Take `Cc1ccc(C(F)(F)F)cc1Cn1c(C(=O)NCCC(C)(C)O)cc2cc(C#N)ccc21`: the microsomal CLint is 17 µL/min/mg in data set [9]; less than 6 µL/min/mg in [11]; less than 6 µL/min/mg in [12]; less than 6 µL/min/mg in data set [13]; less than 6 µL/min/mg in [15]; less than 6 µL/min/mg in data set [2]. Also, the microsomal CLint is less than 6 µL/min/mg in data set [17]; greater than 280 µL/min/mg in data set [18]; less than 6 µL/min/mg in [19]; greater than 280 µL/min/mg in data set [20]; less than 6 µL/min/mg in data set [3]; less than 6 µL/min/mg in data set [4]. Moreover, the microsomal CLint in data set [23] is less than 6 µL/min/mg; in [6], 12 µL/min/mg; in [24], less than 6 µL/min/mg; in [25] it was 33 µL/min/mg. The bioavailability in [10] was found to be 42%; in data set [16] it was 2%; in data set [22], 31%. The values for the clearance in [14], in data set [21] and in data set [26] were 15 mL/min/kg, 200 mL/min/kg and 10 mL/min/kg, respectively. Also, half-maximal inhibition in data set [1] (IC50) was put at 5.13 nM. Also, the results for the Ki in data set [5] and in data set [7] were 4.37 nM and greater than 10000 nM, respectively. Moreover, the ED50 in data set [8] amounted to 1.16 µmol/kg.
With `O=C(c1ccc(OCCN2CCCCC2)cc1)c1c(-c2ccc(O)cc2)sc2cc(O)ccc12` [RALOXIFENE], the microsomal CLint is 178 µL/min/mg in [9]; 26 µL/min/mg in [11]; 5 µL/min/mg in [12]; less than 6 µL/min/mg in data set [13]; 34 µL/min/mg in [15]; 24 µL/min/mg in data set [2]. The microsomal CLint in [17] is less than 6 µL/min/mg; in [18], 79 µL/min/mg; in [19], less than 6 µL/min/mg; in data set [20], 11 µL/min/mg; in data set [3] it was 346 µL/min/mg; in data set [4], less than 6 µL/min/mg. Moreover, the microsomal CLint in data set [23] was less than 6 µL/min/mg; in [6], 79 µL/min/mg; in data set [24] it was 22 µL/min/mg; in data set [25], 66 µL/min/mg. Moreover, the bioavailability in data set [10] was found to be 5%; in data set [16], 4%; in data set [28], 2%; in data set [22], 10%. Further, the clearance stood at 21 mL/min/kg in data set [27], 40 mL/min/kg in data set [14], 58 mL/min/kg in data set [21] and 108 mL/min/kg in [26].
